Source: PubChem BioAssay (Broad Institute)
Cneo AK release: causes C. neoformans cell lysis; lysis activity, % at 15 µM; AID 651654; adenylate kinase release luminescence, 4 h; normalised: neutral wells 0, clomiphene wells 100; 360,000 tested, 0.2% active;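 active = mean lysis activity across replicates of at least 80%, whatever share of replicates individually reach that level; inactive = mean lysis activity below 80%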
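Material – log-phase Cryptococcus neoformans yeast cells · Input – 5 × 10^6 yeast cells/mL · Medium – fresh YPD growth medium · Doses – single compound concentration per well · Timing – static 4 h at 37 °C with compound, 1 h detection · Detection – adenylate kinase release luminescence · Read-out – signal increase indicating cell lysis · Control set – Clomiphene as positive lysis control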
PglD DTNB: inhibitors of Campylobacter jejuni PglD acetyltransferase | inhibition, % at 12.5 µM | AID 602405 | 360,000 tested, 0.098% active | purified PglD enzyme, DTNB colorimetric CoA detection; in the data active = inhibition above about 16%, passing the limit was not always enough
rRNA inh HTS: selective bacterial rRNA inhibition in E. coli; GFP signal change (wild-type ribosome), % (no concentration beside the values); 350,000 tested, 1.6% active; E. coli WT GFP vs humanized-ribosome RFP mutants, fluorescence, 24 h; active compounds read low; DMSO median 0, no signal -100;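 active = significant combined selectivity score with lowered wild-type GFP, culture density cut under 30%, mutant RFP and density less affected; inactive = any of these conditions unmet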
PGC1a acetyl inh: modulators of PGC1a acetylation; AID 651687; inhibition, % at 15.6 µM; U2OS PGC1a acetylation, AlphaScreen anti-acetyl-lysine; with virally co-expressed GCN5 acetyltransferase; 350,000 tested, 0.17% active;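 active = every replicate shows inhibition of at least 40%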;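 note: 0% = neutral control wells and 100% = positive control wells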
FGF22 binding: FGF22 (human) thermal shift binding; Q9HCT0; recombinant FGF22 thermal shift, SYPRO orange fluorescence; percent of sucrose octasulfate shift, DMSO zero; activity (Tm shift, normalised), % at 9.99 µM; 340,000 tested, 1.5% active; AID 651658;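 active = mean Tm shift, scaled 0 neutral to 100 positive control, at about 1.3% or above, every replicate too, limit read from the data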
Target sequence (Q9HCT0 whole entry, looked up): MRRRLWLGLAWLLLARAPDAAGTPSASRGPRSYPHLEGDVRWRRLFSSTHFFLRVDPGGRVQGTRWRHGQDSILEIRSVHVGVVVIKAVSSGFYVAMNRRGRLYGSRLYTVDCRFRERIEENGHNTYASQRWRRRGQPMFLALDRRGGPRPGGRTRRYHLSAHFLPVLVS
Vif inh: inhibitors of HIV Vif; HEK293T cells, Vif self-association by quenched fluorescence, imaging, 24 h; 340,000 tested, 0.35% active; inhibition, % at 7.49 µM; in the data active = inhibition above about 50%, passing the limit was not always enough
The depositor's hits bear a star; / = no result shown; ! = not confirmed by another sample. Shown are actives, neighbours in structure and some others; about 2.9% of the full set was active somewhere.

SMILES	Cneo AK release	PglD DTNB	rRNA inh HTS	PGC1a acetyl inh	FGF22 binding	Vif inh
Cc1noc(C)c1NC(=O)N(C)C[C@H]1Oc2ccc(NC(=O)NC(C)C)cc2CC(=O)N([C@H](C)CO)C[C@H]1C	-1	5	6	4	0	/
COc1ccc2nc(N/C(N)=N/C(=S)Nc3ccccc3)nc(C)c2c1	/	/	-8	-2	4.1*	-6
CSc1sc(C(=O)O)c(C)c1C(C)=O	0	4	/	-8	/	56*
Cc1cc(C)cc(NC(=O)CCCSc2nc3ccccc3[nH]2)c1	/	/	/	/	/	-5
COc1ccc(/C=C/C(=O)c2ccc(O)cc2)cc1	-16	-4	/	3	1.5*	19
CC(C)(C)c1ccc(NC(=S)NCc2cccnc2)cc1	3	0	-22*	-9	0	10
Cc1nnc(SC(C)C(=O)Nc2sc3c(c2C#N)CCCC3)[nH]c1=O (configuration not stated)	-5	-1	-23	0	0	53*
O=C(C[C@@H]1C[C@H]2c3cc(NS(=O)(=O)c4ccccc4)ccc3O[C@H]2[C@H](CO)O1)NCC1CC1	1	0	-2	-3	0	/
C[C@H]1CN([C@@H](C)CO)C(=O)c2cc(NS(=O)(=O)c3cccs3)ccc2O[C@H]1CN(C)Cc1ccncc1	-6	-2	1	2	0	/
Oc1[nH]c(=S)sc1C=C1N=c2ccccc2=N1	-5	-9	-19	-16	0	/
COC(=O)C[C@@H]1C=C[C@H](NC(=O)Nc2ccc(C(F)(F)F)cc2)[C@@H](CO)O1	-5	1	4	1	0	/
CCC(=O)N(C)C[C@H]1Oc2cc(-c3ccccc3)ccc2S(=O)(=O)N([C@H](C)CO)C[C@H]1C	89*	0	-7	-1	0	/
CO[C@@H]1CN(C)C(=O)c2cc(NC(=O)C3CC3)ccc2OC[C@H](C)N(C(=O)CN2CCOCC2)C[C@H]1C	-1	0	2	15	0	/
O=C(N/N=C/c1ccco1)c1ccccc1OCc1ccccc1Cl	4	10	-34	/	0	1
C[C@H]1CN([C@@H](C)CO)C(=O)Cc2cc(NC(=O)Cc3ccccc3)ccc2O[C@H]1CN(C)C	-2	-13	1	-2	0	/
O=C(Nc1ccc2sccc2c1)c1cccc(N2C(=O)CCC2=O)c1	/	/	-16	/	43*	5
COC(=O)/C(C(C)=O)=C(/C=C/C=C/N(C)C)N(C)C	-3	-17	6	/	0	9
COc1ccc(CN2CCNC(=O)C2CC(=O)NCCCC2CCCC2)c(C)c1C (configuration not stated)	1	0	-26*	-2	0	8
COc1ccccc1NC(=O)N[C@@H]1CC[C@@H](CCn2cc(-c3cccnc3)nn2)O[C@H]1CO	-1	3	0	-3	1	/
O=C(Nc1c2c(nc3ccccc13)CCCC2)c1ccccc1F	1	2	10	2	0	-6
O=S(=O)(/N=C(/Nc1ccc(Cl)c(S(=O)(=O)Nc2ccccc2Cl)c1)c1ccc(F)cc1)c1ccccc1	/	/	-28*!	-5	0	-2
CCO[C@H]1OC(C(=O)N2CCCC2)=C[C@@H](c2ccc(C(F)(F)F)cc2)[C@@H]1CCCO	/	1	/	-6	0	/
CC1=C(C(=O)OCC2CCCO2)C(c2coc3ccc(C)cc3c2=O)C2=C(CCCC2=O)N1 (configuration not stated)	-1	5	0	6	64*	-28
CCN1CCCC1CNS(=O)(=O)c1ccc(F)c(Cl)c1 (configuration not stated)	3	0	8	/	0	51*
O=C(c1c[nH]c2ccccc12)N1CCN(Cc2ccccc2)CC1	/	/	7	18	43*	2
SMILES	Cneo AK release	PglD DTNB	rRNA inh HTS	PGC1a acetyl inh	FGF22 binding	Vif inh
O=C(c1cc(COc2cccc3cccnc23)on1)N1CCC[C@H]1CO	0	2	1	-1	0	51*
C[C@H]1CN([C@@H](C)CO)S(=O)(=O)c2ccc(C#Cc3cccc(F)c3)cc2O[C@@H]1CN(C)C(=O)NC1CCCCC1	102*	0	-2	9	/	/
C[C@H](NC(=O)C[C@H]1CC[C@@H](NC(=O)Cc2ccccn2)[C@@H](CO)O1)c1ccccc1	96*	2	2	-8	-1	/
O=C(N/N=C/c1cccc(Oc2ccccc2)c1)c1ccccc1Br	0	3	-28*	-1	0	-22
O=C(Nc1ccc(F)cc1)N[C@@H]1CC[C@@H](CC(=O)N2CCCCC2)O[C@H]1CO	0	7	2	9	1	/
Cc1nc2ccc(S(=O)(=O)N(C)CC(=O)Nc3ccccc3F)cc2s1	3	0	-6	-18	44*	0
O=C(C[C@H]1CC[C@@H]2[C@H](COC[C@H](O)CN2S(=O)(=O)c2cccc(F)c2)O1)NC1CCC1	-2	-1	2	-1	0	/
CC1=Cc2ccccc2C(C#N)N1C(=O)c1ccccc1 (configuration not stated)	-3	3	-7	-13	44*	-5
O=C(CCN1CCOCC1)NNC(=S)NC(=O)c1ccccc1	3	-2	0	-7	0	69*
Cc1ccc(S(=O)(=O)N(C)C[C@@H]2Oc3ccc(NC(=O)Cn4cnnn4)cc3CC(=O)N([C@@H](C)CO)C[C@H]2C)cc1	-11	-1	-2	-6	0	/
Cc1ccc(-n2nc(CC#N)c(C#N)c2N)cc1	/	/	/	/	/	0
Nc1ccc(O)c(-c2nc3ccccc3s2)c1	0	0	/	32	/	6
CSc1ccc(NC(=O)Nc2cccn(Cc3ccccc3)c2=O)cc1	/	/	-30*	/	0	-15
CC1CN(C(=O)C(C)N2CCN(c3cccc(Cl)c3)CC2)CC(C)O1 (configuration not stated)	/	/	0	12	0	2
Cc1ccccc1NC(=S)/C(=C(\[O-])c1cc(C)n(Cc2ccccc2Cl)c1C)[n+]1ccccc1	/	/	6	2	43*	1
COc1ccc(S(=O)(=O)Nc2ccc3c(c2)C(=O)N([C@@H](C)CO)C[C@@H](C)[C@H](CN(C)C(=O)CCCN(C)C)OCCCC[C@@H](C)O3)cc1	-1	-2	3	-4	0	/
O=C(O)COc1ccc(Oc2ccccc2)cc1	0	-3	/	8	/	1
C/C=C/c1ccc([C@@H]2[C@@H](CO)N(C(=O)C3CC3)[C@H]2CN(C)C(=O)C2CC2)cc1	-2	4	0	5	/	/
